Reference: ChEMBL document CHEMBL1125382, “Benzazepinone calcium channel blockers. 2. Structure-activity and drug metabolism studies leading to potent antihypertensive agents. Comparison with benzothiazepinones” (J Med Chem, 1992)

Assays:
Rattus norvegicus [1] = experiment: In vivo evaluation for the percentage decrease in blood pressure at 135 umol/kg administered through oral route in spontaneously hypertensive rats and observed for 12-18 h.; type: functional
Procedure, shortened: (§1)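 Male spontaneously hypertensive rats, 15 weeks old, dosed by oral gavage at 135 μmol/kg. Blood pressure recorded directly via an indwelling abdominal aortic catheter exteriorized in the intrascapular region. Sampled over 20-s intervals every 5 min for 24 h. Value is the maximum percent fall in systolic pressure from predrug control within the stated period, mean of five rats.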

Rattus norvegicus [2] = experiment: In vivo evaluation for the percentage decrease in blood pressure at 135 umol/kg administered through oral route in spontaneously hypertensive rats and observed for 0-6 h.; type: functional; procedure, shortened: as §1
[3] = In Vitro evaluation for the affinity for the diltiazem receptor in isolated guinea pig skeletal muscle microsomal preparations by inhibiting [3H]diltiazem binding; type: microsomes, Cavia porcellus, Muscle tissue
Procedure, shortened: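 Membranes from male guinea pig (350–450 g) hind-limb muscle, mainly quadriceps and gastrocnemius, in 50 mM Tris-HCl. 125–250 μg protein incubated with [3H]-d-cis-diltiazem and competing drug, 250 μL final, 30 °C for 1 h. Rapid GF/B filtration and scintillation counting. Nonspecific binding defined with 100 μM unlabeled diltiazem. Kd calculated from concentration–response curves for inhibition of specific binding; ±SEM.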

Rattus norvegicus [4] = experiment: In vivo evaluation for the percentage decrease in blood pressure at 135 umol/kg administered through oral route in spontaneously hypertensive rats and observed for 6-12 h.; type: functional; procedure, shortened: as §1
Oryctolagus cuniculus [5] = species: Oryctolagus cuniculus; experiment: In vitro evaluation for the vasorelaxant effects in circumferential strips of potassium-depolarized rabbit aorta. (IC50 in rabbit aorta strips contracted with KCl; type: functional
Procedure, shortened: (§2)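 Circumferential strips of rabbit thoracic aorta, contracted by depolarization with 100 mM KCl, then exposed to various concentrations of compound.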

Oryctolagus cuniculus [6] = species: Oryctolagus cuniculus; experiment: Vasorelaxant effects in circumferential strips of potassium-depolarized rabbit aorta. (IC50 in rabbit aorta strips contracted with KCl(95% confidence interval)); type: functional, organism-based; procedure, shortened: as §2
Oryctolagus cuniculus [7] = species: Oryctolagus cuniculus; experiment: In Vitro evaluation for the vasorelaxant effects in circumferential strips of potassium-depolarized rabbit aorta. (IC50 in rabbit aorta strips contracted with KCl; type: functional; procedure, shortened: as §2
Rattus norvegicus [8] = experiment: In vivo evaluation for the percentage decrease in blood pressure at 270 umol/kg administered through oral route in spontaneously hypertensive rats and observed for 12-18 h; type: functional

| SMILES | Decrease (Rattus norvegicus [1]) | Decrease (Rattus norvegicus [2]) | Kd [3] | Decrease (Rattus norvegicus [4]) | IC50 (Oryctolagus cuniculus [5]; Oryctolagus cuniculus, Aorta) | IC50 (Oryctolagus cuniculus [6]; Oryctolagus cuniculus, Aorta) | IC50 (Oryctolagus cuniculus [7]) | Decrease (Rattus norvegicus [8]) | IC50 (Oryctolagus cuniculus [5]) | IC50 (Oryctolagus cuniculus [6]) |
| --- | --- | --- | --- | --- | --- | --- | --- | --- | --- | --- |
| COc1ccc([C@H]2Cc3c(cccc3C(F)(F)F)N(CCN(C)C)C(=O)[C@@H]2OC(C)=O)cc1.Cl (relative stereo) | 11% | 5% | 3800 nM | 9% | > 10000 nM | – | – | – | – | – |
| COc1ccc([C@@H]2Cc3cc(C(F)(F)F)ccc3N(CCN(C)C)C(=O)[C@@H]2O)cc1.Cl | 14% | 8% | – | 9% | – | – | – | – | – | – |
| COc1ccc([C@@H]2Cc3c(cccc3C(F)(F)F)N(CCN(C)C)C(=O)[C@@H]2OC(C)=O)cc1.Cl (stereo in doubt) | 30% | 31% | 120 nM | 27% | – | 150 nM | – | – | – | – |
| COc1ccc([C@H]2Cc3cc(Cl)ccc3N(CCN(C)C)C(=O)[C@H]2OC(C)=O)cc1 (relative stereo) | 9% | 1% | 8200 nM | 4% | – | – | – | – | – | – |
| COc1ccc([C@@H]2Cc3c(cccc3C(F)(F)F)N(CCO)C(=O)[C@@H]2OC(C)=O)cc1 | 4% | 1% | – | 3% | – | – | – | – | – | – |
| COc1ccc([C@@H]2Sc3ccccc3N(CCN(C)C)C(=O)[C@@H]2OC(C)=O)cc1 [DILTIAZEM] | – | – | – | – | – | – | 1800 nM | – | – | – |
| COc1ccc([C@@H]2Cc3c(cccc3C(F)(F)F)N(C[C@@H]3CCCN3)C(=O)[C@@H]2O)cc1 | 27% | 30% | – | 26% | – | – | 95 nM | – | – | – |
| COc1ccc([C@H]2Cc3c(cccc3C(F)(F)F)N(CCN(C)C)C(=O)[C@H]2OC(C)=O)cc1.Cl (stereo in doubt; 4n) | 9% | 9% | 2000 nM | 9% | – | 4900 nM | – | – | – | – |
| COc1ccc([C@@H]2Cc3c(cccc3C(F)(F)F)N(C[C@H]3CCCN3)C(=O)[C@@H]2OC(C)=O)cc1 | 26% | 21% | – | 22% | – | 630 nM | – | – | – | – |
| COc1ccc([C@@H]2Cc3cc(C(F)(F)F)ccc3N(CCN(C)C)C(=O)[C@@H]2OC(C)=O)cc1.Cl | 18% | – | – | 19% | – | – | – | – | – | – |
| COc1ccc([C@@H]2Cc3cc(Cl)ccc3N(CCN(C)C)C(=O)[C@@H]2OC(C)=O)cc1 | – | 13% | – | 14% | – | 1500 nM | – | 18% | – | – |
| COc1ccc([C@H]2Cc3cc(Cl)ccc3N(CCN(C)C)C(=O)[C@@H]2OC(C)=O)cc1 | 12% | 12% | 690 nM | 12% | – | – | – | – | – | – |
| COc1ccc([C@@H]2Cc3c(cccc3C(F)(F)F)N(C[C@H]3CCCN3C)C(=O)[C@@H]2OC(C)=O)cc1 | 18% | 20% | – | 21% | – | 1100 nM | – | – | – | – |
| COc1ccc([C@@H]2Cc3c(cccc3C(F)(F)F)N(CC(=O)O)C(=O)[C@@H]2OC(C)=O)cc1 | 4% | 6% | – | 3% | > 3000 nM | – | – | – | – | – |
| COc1ccc([C@@H]2Sc3cc(Cl)ccc3N(CCN(C)C)C(=O)[C@@H]2OC(C)=O)cc1 [CLENTIAZEM] | – | – | 81 nM | – | – | – | – | – | 240 nM | – |
| COc1ccc([C@@H]2Cc3c(cccc3C(F)(F)F)N(CCN(C)C)C(=O)[C@@H]2O)cc1 | 28% | 21% | – | 26% | – | 300 nM | – | – | – | – |
| CNCCN1C(=O)[C@H](O)[C@H](c2ccc(OC)cc2)Cc2cc(C(F)(F)F)ccc21 | 14% | 14% | – | 15% | 1900 nM | – | – | – | – | – |
| COc1ccc([C@@H]2Cc3cc(OC)ccc3N(CCN(C)C)C(=O)[C@@H]2OC(C)=O)cc1.Cl | 10% | 15% | – | 8% | – | – | – | – | – | – |

| SMILES | Decrease (Rattus norvegicus [1]) | Decrease (Rattus norvegicus [2]) | Kd [3] | Decrease (Rattus norvegicus [4]) | IC50 (Oryctolagus cuniculus [5]; Oryctolagus cuniculus, Aorta) | IC50 (Oryctolagus cuniculus [6]; Oryctolagus cuniculus, Aorta) | IC50 (Oryctolagus cuniculus [7]) | Decrease (Rattus norvegicus [8]) | IC50 (Oryctolagus cuniculus [5]) | IC50 (Oryctolagus cuniculus [6]) |
| --- | --- | --- | --- | --- | --- | --- | --- | --- | --- | --- |
| COc1ccc([C@@H]2Cc3c(cccc3C(F)(F)F)N(C[C@@H]3CCCN3)C(=O)[C@@H]2OC(C)=O)cc1 | 38% | 45% | – | 39% | – | – | – | – | – | – |
| COc1ccc([C@@H]2Cc3cc(C(F)(F)F)ccc3N(CCN(C)C)C(=O)[C@@H]2OC(C)=O)cc1.Cl (stereo in doubt) | 19% | 19% | 180 nM | 22% | – | 1600 nM | – | – | – | – |
| COc1ccc([C@@H]2Cc3ccccc3N(CCN(C)C)C(=O)[C@@H]2OC(C)=O)cc1.Cl | – | 8% | 5100 nM | 8% | – | 4700 nM | – | 13% | – | – |
| COc1ccc([C@@H]2Cc3c(OC)cccc3N(CCN(C)C)C(=O)[C@@H]2OC(C)=O)cc1.Cl | 1% | 0% | – | 0% | – | 2400 nM | – | – | – | – |
| CNCCN1C(=O)[C@H](OC(C)=O)[C@H](c2ccc(OC)cc2)Cc2cc(C(F)(F)F)ccc21 | 31% | 28% | – | 29% | 880 nM | – | – | – | – | – |
| COc1ccc([C@@H]2Sc3ccccc3N(CCN(C)C)C(=O)[C@@H]2OC(C)=O)cc1 (relative stereo) [DILTIAZEM] | 17% | 23% | 200 nM | 12% | – | 210 nM | – | – | – | – |
| COc1ccc([C@@H]2Cc3ccc(Cl)cc3N(CCN(C)C)C(=O)[C@@H]2OC(C)=O)cc1 | 4% | 7% | – | 2% | 7700 nM | – | – | – | – | – |
| COc1ccc([C@@H]2Cc3c(cccc3C(F)(F)F)N(CCN(C)C)C(=O)[C@@H]2OC(C)=O)cc1.Cl | 24% | 24% | – | 26% | 240 nM | – | – | – | – | – |
| COc1ccc([C@@H]2Cc3c(cccc3C(F)(F)F)N(CC=O)C(=O)[C@@H]2OC(C)=O)cc1 | – | – | – | – | – | – | > 3000 nM | – | – | – |
| COc1ccc([C@@H]2Sc3cc(Cl)ccc3N(CCN(C)C)C(=O)[C@@H]2OC(C)=O)cc1 (relative stereo) [CLENTIAZEM] | 24% | 41% | 95 nM | 26% | – | – | – | – | – | – |
| COc1ccc([C@@H]2Cc3c(cccc3C(F)(F)F)N(C[C@@H]3CCCN3C)C(=O)[C@@H]2OC(C)=O)cc1 | 29% | 30% | – | 29% | 520 nM | – | – | – | – | – |
| COc1ccc([C@H]2Cc3cc(C(F)(F)F)ccc3N(CCN(C)C)C(=O)[C@H]2OC(C)=O)cc1.Cl (stereo in doubt) | 7% | 7% | 6300 nM | 8% | – | > 10000 nM | – | – | – | – |
| CNCCN1C(=O)[C@H](OC(C)=O)[C@H](c2ccc(OC)cc2)Cc2c1cccc2C(F)(F)F | 32% | 32% | – | 34% | – | 180 nM | – | – | – | – |
| COc1ccc([C@H]2Cc3c(cccc3C(F)(F)F)N(CCN(C)C)C(=O)[C@H]2OC(C)=O)cc1.Cl (stereo in doubt; 4p) | 7% | – | 1200 nM | 8% | – | – | – | – | – | 3900 nM |
| COc1ccc(C2Sc3cc(OC)ccc3N(CCN(C)C)C(=O)C2OC(C)=O)cc1 (stereo not given) | – | – | 42 nM | – | 120 nM | – | – | – | – | – |
| COc1ccc([C@@H]2Cc3c(Cl)cccc3N(CCN(C)C)C(=O)[C@@H]2OC(C)=O)cc1 | 11% | 9% | – | 8% | – | 1600 nM | – | – | – | – |
| COc1ccc([C@@H]2Cc3c(cccc3C(F)(F)F)N(C[C@H]3CCCN3)C(=O)[C@@H]2O)cc1 | 18% | 17% | – | 18% | – | 890 nM | – | – | – | – |
| CNCCN1C(=O)[C@H](O)[C@H](c2ccc(OC)cc2)Cc2c1cccc2C(F)(F)F | 22% | 16% | – | 20% | 690 nM | – | – | – | – | – |
